Experiments:
Assay type in all cases: functional
PC-3 = test: Growth inhibition in human PC3 cells assessed as viable cells at 10 uM after 48 hrs by sulforhodamine B assay; details: PC-3, 48 h, read-out: Activity
Procedure, shortened: (§1)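 NCI 60-line screen, single dose 10^-5 M, 48 h continuous exposure. Cells grown in RPMI 1640 with 5% FBS and 2 mM L-glutamine, plated at 5000–40,000 cells/well and preincubated 24 h at 37 °C, 5% CO2. Drug stocks in DMSO. Endpoint: TCA fixation, SRB staining, absorbance at 515 nm. Growth % relative to untreated controls and time-zero plates.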

SF-295 = test: Growth inhibition in human SF295 cells assessed as viable cells at 10 uM after 48 hrs by sulforhodamine B assay; details: SF-295, 48 h, read-out: Activity
U-251 = test: Growth inhibition in human U251 cells assessed as viable cells at 10 uM after 48 hrs by sulforhodamine B assay; details: U-251, 48 h, read-out: Activity; procedure, shortened: as §1
[1] = Growth inhibition in human Hs 578T cells assessed as viable cells at 10 uM after 48 hrs by sulforhodamine B assay; details: read-out: Activity; procedure, shortened: as §1
OVCAR-8 = test: Growth inhibition in human OVCAR8 cells assessed as viable cells at 10 uM after 48 hrs by sulforhodamine B assay; details: OVCAR-8, 48 h, read-out: Activity
[2] = Antioxidant activity assessed as inhibition of Fe(3+)/ascorbate-induced lipid peroxidation in liposomes after 1 hr by TBARS assay
Procedure, shortened: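 Lecithin liposomes were sonicated in 10 mmol/L phosphate buffer, pH 7.4. Final mix: 3.08 mg liposome/mL, 123.2 µmol FeCl3, 123.2 µmol ascorbic acid, test compound 0.025–0.4 mM. Incubated 1 h at 37 °C. MDA measured by TBA reaction; n-butanol layer read at 532 nm against a lecithin-free blank. EC50 is the concentration reducing TBARS to 50% of control.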

UO-31 = test: Growth inhibition in human UO31 cells assessed as viable cells at 10 uM after 48 hrs by sulforhodamine B assay; details: UO-31, 48 h, read-out: Activity; procedure, shortened: as §1
A498 = test: Growth inhibition in human A498 cells assessed as viable cells at 10 uM after 48 hrs by sulforhodamine B assay; details: A498, 48 h, read-out: Activity; procedure, shortened: as §1
M14 = test: Growth inhibition in human M14 cells assessed as viable cells at 10 uM after 48 hrs by sulforhodamine B assay; details: M14, 48 h, read-out: Activity; procedure, shortened: as §1
UACC-257 = test: Growth inhibition in human UACC257 cells assessed as viable cells at 10 uM after 48 hrs by sulforhodamine B assay; details: UACC-257, 48 h, read-out: Activity
Malme-3M = test: Growth inhibition in human MALME-3M cells assessed as viable cells at 10 uM after 48 hrs by sulforhodamine B assay; details: read-out: Activity
UACC-62 = test: Growth inhibition in human UACC62 cells assessed as viable cells at 10 uM after 48 hrs by sulforhodamine B assay; details: UACC-62, 48 h, read-out: Activity
SK-OV-3 = test: Growth inhibition in human SKOV3 cells assessed as viable cells at 10 uM after 48 hrs by sulforhodamine B assay; details: SK-OV-3, 48 h, read-out: Activity; procedure, shortened: as §1
CAKI-1 = test: Growth inhibition in human Caki1 cells assessed as viable cells at 10 uM after 48 hrs by sulforhodamine B assay; details: CAKI-1, 48 h, read-out: Activity; procedure, shortened: as §1
BT-549 = test: Growth inhibition in human BT549 cells assessed as viable cells at 10 uM after 48 hrs by sulforhodamine B assay; details: BT-549, 48 h, read-out: Activity; procedure, shortened: as §1
SF-539 = test: Growth inhibition in human SF539 cells assessed as viable cells at 10 uM after 48 hrs by sulforhodamine B assay; details: SF-539, 48 h, read-out: Activity
MCF7 = test: Growth inhibition in human MCF7 cells assessed as viable cells at 10 uM after 48 hrs by sulforhodamine B assay; details: MCF7, 48 h, read-out: Activity; procedure, shortened: as §1
SF-268 = test: Growth inhibition in human SF268 cells assessed as viable cells at 10 uM after 48 hrs by sulforhodamine B assay; details: SF-268, 48 h, read-out: Activity
[3] = Antioxidant activity assessed as trolox equivalent of ABTS free radical scavenging activity after 6 mins by […]
Procedure, shortened: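 ABTS radical cation solution was added to compounds (0.2–6.25 mM). Decrease in absorbance at 734 nm was read exactly 6 min after mixing, with ethanol blanks. A Trolox standard curve (final 0–20 µM in ethanol) gives TEAC, the mM Trolox equivalent to 1 mM compound. Run in triplicate.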

LOX IMVI = test: Growth inhibition in human LOXIMVI cells assessed as viable cells at 10 uM after 48 hrs by sulforhodamine B assay; details: read-out: Activity
TK-10 = test: Growth inhibition in human TK10 cells assessed as viable cells at 10 uM after 48 hrs by sulforhodamine B assay; details: TK-10, 48 h, read-out: Activity; procedure, shortened: as §1
OVCAR-3 = test: Growth inhibition in human OVCAR-3 cells assessed as viable cells at 10 uM after 48 hrs by sulforhodamine B assay; details: OVCAR-3, 48 h, read-out: Activity
OVCAR-5 = test: Growth inhibition in human OVCAR5 cells assessed as viable cells at 10 uM after 48 hrs by sulforhodamine B assay; details: OVCAR-5, 48 h, read-out: Activity
SNB-19 = test: Growth inhibition in human SNB19 cells assessed as viable cells at 10 uM after 48 hrs by sulforhodamine B assay; details: SNB-19, 48 h, read-out: Activity
DU-145 = test: Growth inhibition in human DU145 cells assessed as viable cells at 10 uM after 48 hrs by sulforhodamine B assay; details: DU-145, 48 h, read-out: Activity; procedure, shortened: as §1
MDA-MB-435 = test: Growth inhibition in human MDA-MB-435 cells assessed as viable cells at 10 uM after 48 hrs by sulforhodamine B assay; details: MDA-MB-435, 48 h, read-out: Activity
ACHN = test: Growth inhibition in human ACHN cells assessed as viable cells at 10 uM after 48 hrs by sulforhodamine B assay; details: read-out: Activity; procedure, shortened: as §1
[4] = system: Radical scavenging activity; test: Antioxidant activity assessed as DPPH radical scavenging activity after 30 mins by spectrophotometry
Procedure, shortened: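 Test compounds (0.2–6.25 mM) dissolved in DMSO, added to 6×10^-5 M methanolic DPPH. Mixture held 30 min at room temperature in the dark, then absorbance read at 517 nm against methanol. Scavenging % = [1 − A_sample/A_control] × 100, with a negative control lacking sample. Triplicates averaged; EC50 taken from dose–response.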

[5] = Antioxidant activity assessed as reduction of […]/ferricyanide complex after 20 mins by spectrophotometry
Procedure, shortened: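 Compounds (1.6–6.25 mM) mixed with 0.2 M phosphate buffer, pH 6.6, and 1% potassium ferricyanide, 20 min at 50 °C. Stopped with 1% TCA and centrifuged at 2790 g for 10 min. Supernatant plus water and 0.1% FeCl3 read at 700 nm. EC50 is the concentration giving absorbance 0.5. Mean ± SD of triplicates.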

SK-MEL-28 = test: Growth inhibition in human SK-MEL-28 cells assessed as viable cells at 10 uM after 48 hrs by sulforhodamine B assay; details: SK-MEL-28, 48 h, read-out: Activity; procedure, shortened: as §1
NCI/ADR-RES = test: Growth inhibition in human NCI/ADR-RES cells assessed as viable cells at 10 uM after 48 hrs by sulforhodamine B assay; details: read-out: Activity; procedure, shortened: as §1
SNB-75 = test: Growth inhibition in human SNB75 cells assessed as viable cells at 10 uM after 48 hrs by sulforhodamine B assay; details: SNB-75, 48 h, read-out: Activity
786-0 = test: Growth inhibition in human 786-0 cells assessed as viable cells at 10 uM after 48 hrs by sulforhodamine B assay; details: 786-0, 48 h, read-out: Activity; procedure, shortened: as §1
MDA-MB-468 = test: Growth inhibition in human MDA-MB-468 cells assessed as viable cells at 10 uM after 48 hrs by sulforhodamine B assay; details: MDA-MB-468, 48 h, read-out: Activity; procedure, shortened: as §1
MDA-MB-231 = test: Growth inhibition in human MDA-MB-231/ATCC cells assessed as viable cells at 10 uM after 48 hrs by sulforhodamine B assay; details: MDA-MB-231, 48 h, read-out: Activity; procedure, shortened: as §1
OVCAR-4 = test: Growth inhibition in human OVCAR4 cells assessed as viable cells at 10 uM after 48 hrs by sulforhodamine B assay; details: OVCAR-4, 48 h, read-out: Activity
SK-MEL-2 = test: Growth inhibition in human SK-MEL-2 cells assessed as viable cells at 10 uM after 48 hrs by sulforhodamine B assay; details: SK-MEL-2, 48 h, read-out: Activity
IGROV-1 = test: Growth inhibition in human IGROV1 cells assessed as viable cells at 10 uM after 48 hrs by sulforhodamine B assay; details: IGROV-1, 48 h, read-out: Activity
SN12C = test: Growth inhibition in human SN12C cells assessed as viable cells at 10 uM after 48 hrs by sulforhodamine B assay; details: read-out: Activity; procedure, shortened: as §1
SK-MEL-5 = test: Growth inhibition in human SK-MEL-5 cells assessed as viable cells at 10 uM after 48 hrs by sulforhodamine B assay; details: SK-MEL-5, 48 h, read-out: Activity
T47D = test: Growth inhibition in human T47D cells assessed as viable cells at 10 uM after 48 hrs by sulforhodamine B assay; details: read-out: Activity

SMILES: CN1C(=O)C2(Nc3ccccc3S2)c2cc(OC(F)(F)F)ccc21 (stereo unspecified)
- viability at 10 µM (PC-3): 84.6%
- viability at 10 µM (SF-295): 102%
- viability at 10 µM (U-251): 88.4%
- viability at 10 µM [1]: 92.4%
- viability at 10 µM (OVCAR-8): 99.1%
- EC50 [2]: 84 µM
- viability at 10 µM (UO-31): 58.3%
- viability at 10 µM (A498): 108%
- viability at 10 µM (M14): 102%
- viability at 10 µM (UACC-257): 102%
- viability at 10 µM (Malme-3M): 98.5%
- viability at 10 µM (UACC-62): 80.4%
- viability at 10 µM (SK-OV-3): 102%
- viability at 10 µM (CAKI-1): 96.8%
- viability at 10 µM (BT-549): 108%
- viability at 10 µM (SF-539): 116%
- viability at 10 µM (MCF7): 82.8%
- viability at 10 µM (SF-268): 97.7%
- EC50 [3]: 1370 µM
- viability at 10 µM (LOX IMVI): 98.6%
- viability at 10 µM (TK-10): 105%
- viability at 10 µM (OVCAR-3): 103%
- viability at 10 µM (OVCAR-5): 121%
- viability at 10 µM (SNB-19): 92.4%
- viability at 10 µM (DU-145): 107%
- viability at 10 µM (MDA-MB-435): 100%
- viability at 10 µM (ACHN): 80.9%
- EC50 [4]: 1620 µM
- EC50 [5]: 4940 µM
- viability at 10 µM (SK-MEL-28): 103%
- viability at 10 µM (NCI/ADR-RES): 100%
- viability at 10 µM (SNB-75): 55.3%
- viability at 10 µM (786-0): 108%
- viability at 10 µM (MDA-MB-468): 112%
- viability at 10 µM (MDA-MB-231): 96.2%
- viability at 10 µM (OVCAR-4): 73.4%
- viability at 10 µM (SK-MEL-2): 101%
- viability at 10 µM (IGROV-1): 86.2%
- viability at 10 µM (SN12C): 105%
- viability at 10 µM (SK-MEL-5): 99.7%
- viability at 10 µM (T47D): 60%

SMILES: Cc1c(C)c2c(c(C)c1O)CC[C@@](C)(CCC[C@H](C)CCC[C@H](C)CCCC(C)C)O2 [ALPHA-TOCOPHEROL]
- EC50 [2]: 153 µM
- EC50 [3]: 1200 µM
- EC50 [4]: 350 µM
- EC50 [5]: 1950 µM

SMILES: O=C1O[C@H]([C@@H](O)CO)C(O)=C1O [ASCORBIC ACID]
- EC50 [3]: 1200 µM
- EC50 [4]: 360 µM
- EC50 [5]: 650 µM

SMILES: CN1C(=O)C2(Nc3ccccc3S2)c2cc([N+](=O)[O-])ccc21 (stereo unspecified)
- EC50 [2]: 92 µM
- EC50 [3]: 1340 µM
- EC50 [4]: 1270 µM
- EC50 [5]: 5140 µM

SMILES: Cc1ccc2c(c1)C1(Nc3ccccc3S1)C(=O)N2C (stereo unspecified)
- EC50 [2]: 34 µM
- EC50 [3]: 980 µM
- EC50 [4]: 980 µM
- EC50 [5]: 700 µM
